Reference: article PMC7610841 (Nature, 2020)
Entries after “also recorded” stand apart in the source; their conditions may differ.

Assays:
[1] = test system: Distal-less; settings: overexpressed; ref [13],[14]; cited from earlier work
[2] = test system: GFP-Wingless[S239A]; experiment: In vivo trapping of GFP-Wingless[S239A] at the surface of imaginal disc cells; set-up: species or system Drosophila; settings: glypican overexpressed with ptc-Gal4 in imaginal discs
[3] = test system: senseless; settings: overexpressed; ref [13],[14]; cited from earlier work
[4] = test system: GFP-Wingless; experiment: In vivo trapping of GFP-Wingless at the surface of wing imaginal disc cells; set-up: species or system Drosophila; settings: overexpressed with ptc-Gal4 in wing imaginal discs
Outline: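 GFP-Wingless knock-in wing discs with V5-tagged human GPC4, GPC6, GPC3 or GPC5 driven by ptc-Gal4, crossed at 25°C. Surface capture of GFP-Wingless imaged by confocal microscopy after immunostaining with Alexa-conjugated secondaries and DAPI mounting. Three independent repeats.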

[5] = test system: GFP-Wingless; experiment: Colocalisation with morphotrap-enriched GFP-Wingless in wing discs; assay type: in vivo, Drosophila; settings: n=4 (Dlp^ΔGPI-V5), n=13 (ApoL), n=10 (Hrs)
Outline: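 For ApoL and Hrs, morphotrap is driven by dpp-Gal4 and the endogenous proteins are immunostained. For Dlp ΔGPI-V5, morphotrap is driven by dpp-LexA and Dlp by wg-Gal4, limited to 24 h with Gal80ts (18°C rearing, 29°C shift). Confocal imaging; colocalisation scored where domains intersect; SD; three repeats.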

[6] = test system: Wingless; settings: ref [13],[14]; cited from earlier work
[7] = test system: GFP-Wingless; experiment: Solubilisation of GFP-Wingless in serum-free S2 cell medium; assay type: cell-based, Drosophila; settings: conditioned medium from S2 cells expressing Dlp^ΔGPI-V5 added to S2 cells expressing GFP-Wingless, 12hrs, concentrated 20-fold, Western blot
[8] = test system: GFP-Wingless; settings: culture medium, literature; ref [6],[22]; cited from earlier work
[9] = Lipid binding of furin-site mutant vs wild-type Dlp^core; settings: furin sites destroyed: K398Q, K399A, R402Q, R438Q, R441A

B1: Dlp: Drosophila glypican Dally-like protein (protein)
chain: PQVAALAAPNPAGGVAGSSIIDQFSPNCSAVTHIFQARGIDAIEIPQKPSNERVLRYCESPSVGTCCTYNMETRMAMQSRQQLEGHTKDQISRMSGILGSKATKFKDIFTALLKESRTQFNSMFIRTYGVIYERNSYVFSDLFKELETYFANGRVDLLEVMDKFFNTLYQKMFTVLNTQYTFDENYMRCVSEHMKELKPFGDVPDKLSVQIKRSFVATRTYGQALTTASEVAKKVLNVRLNADCTGALTKMQHCGACKGYTEKPCTNYCVNVIKGCLHYQHEFDSEWENFAMAMDKVAERLLGSFNIVMVVEPLNIKISEAIMNFQDSGQDITNRVFQGCGRPKLKKMKRSISPKLQGVQILNARSPVEADTLDIDETLDEAIVLRERRAAEPGSQETSAQQSQEQGVGKSGNGGGGGGGNNRRQQQRRKQQQQRRKQQNNRDDNDDDDNESGGGREPILDRIVRDIRQRVKDYKKFWSNLPHSVCSNEDIASSSDVDGMCWNGHTIDRYMHSITTEHGSNPEFTGNPASTKQTAQMASQLSHLKNAIVHLRNAYNGQDVEWSEQEELPYAGSGAGSGSGSEDDEDDDEGSGLGPFEPSHKPDVERPSVDADNDDDEDAGGRGHMPTHTSRPTSGVDDKNPLIHTTHFDQDHNDLDEDHRQLDEDEDTDAG
modifications: left off: HA, end not stated, kept
- biphasic activity in wing imaginal discs: distal-less [1]: extending the range of the low target gene distal-less
- trapping of GFP-Wingless[S239A] (unlipidated) [2]: did not detectably trap; also recorded: not GFP-Wingless[S239A]
- biphasic activity in wing imaginal discs: senseless [3]: inhibiting the high target gene senseless
- trapping of GFP-Wingless at the cell surface [4]: duly trapped endogenous-level GFP-Wingless; also recorded: captures GFP-Wingless

B2: Dlp^ΔGPI: secreted form of Dlp lacking its membrane anchor, amino acids 53-723 (protein)
chain: B1 chain
modifications: left off: V5, C-terminal, kept
- colocalisation with morphotrap-enriched GFP-Wingless [5]: colocalizes
- binding to Wingless [6]: known to bind Wingless
- solubilisation of GFP-Wingless, added conditioned medium [7]: A similar effect was seen
- solubilisation of GFP-Wingless, added conditioned medium ([7]; listed as Dlp^ΔGPI-V5): stabilises GFP-Wingless in solution

B3: Afamin: lipid-binding protein (protein, UniProt P43652 22-599, looked up)
Afamin: LPTQPRDIENFNSTQKFIEDNIEYITIIAFAQYVQEATFEEMEKLVKDMVEYKDRCMADKTLPECSKLPNNVLQEKICAMEGLPQKHNFSHCCSKVDAQRRLCFFYNKKSDVGFLPPFPTLDPEEKCQAYESNRESLLNHFLYEVARRNPFVFAPTLLTVAVHFEEVAKSCCEEQNKVNCLQTRAIPVTQYLKAFSSYQKHVCGALLKFGTKVVHFIYIAILSQKFPKIEFKELISLVEDVSSNYDGCCEGDVVQCIRDTSKVMNHICSKQDSISSKIKECCEKKIPERGQCIINSNKDDRPKDLSLREGKFTDSENVCQERDADPDTFFAKFTFEYSRRHPDLSIPELLRIVQIYKDLLRNCCNTENPPGCYRYAEDKFNETTEKSLKMVQQECKHFQNLGKDGLKYHYLIRLTKIAPQLSTEELVSLGEKMVTAFTTCCTLSEEFACVDNLADLVFGELCGVNENRTINPAVDHCCKTNFAFRRPCFESLKADKTYVPPPFSQDLFTFHADMCQSQNEELQRKTDRFLVNLVKLKHELTDEELQSLFTNFANVVDKCCKAESPEVCFNEESPKIGN
- release of soluble Wnt on addition of lipid-binding protein [8]: enables the release of soluble Wnt

B4: furin mutant form: Dlp^core form where both furin sites were destroyed (protein)
chain: DQFSPNCSAVTHIFQARGIDAIEIPQKPSNERVLRYCESPSVGTCCTYNMETRMAMQSRQQLEGHTKDQISRMSGILGSKATKFKDIFTALLKESRTQFNSMFIRTYGVIYERNSYVFSDLFKELETYFANGRVDLLEVMDKFFNTLYQKMFTVLNTQYTFDENYMRCVSEHMKELKPFGDVPDKLSVQIKRSFVATRTYGQALTTASEVAKKVLNVRLNADCTGALTKMQHCGACKGYTEKPCTNYCVNVIKGCLHYQHEFDSEWENFAMAMDKVAERLLGSFNIVMVVEPLNIKISEAIMNFQDSGQDITNRVFQGCGRPKLQAMKQSISPKLQGVQILNARSPVEADTLDIDETLDEAIVLQERAAAEPGSQETSAQQSQEQGVGKSGNGGGGGGGNNRRQQQRRKQQQQRRKQQNNRDDNDDDDNESGGGREPILDRIVRDIRQRVKDYKKFWSNLPHSVCSNEDIASSSDVDGMCWNGHTIDRYMHSITTEHGSNPEFTGNPASTKQTAQMASQLSHLKNAIVHLRNAYNGQDVEWSEQ
modifications: left off: Twin-Strep, C-terminal, cleaved
- lipid binding behaviour vs wild-type form [9]: No difference in lipid binding behaviour
